From ChEMBL document CHEMBL3102691, “4-Quinolone alkaloids from Melochia odorata” (J Nat Prod, 2014)

Tests used:
[1] = Cytotoxicity against human CEM-TART cells assessed as cell viability after 72 hrs by MTT assay; assay type: cell-based; settings: read-out: LC50
Outline: (§1)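 20,000 CEM-TART cells with compound (DMSO, 0.5% final) in RPMI/20% FBS with antibiotic; 72 h at 37 °C, 5% CO2; MTT (5 mg/mL in PBS) added, formazan dissolved in DMSO/0.1% SDS and read on plate reader; triplicate or quadruplicate. Highest concentration tested 100 μM.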

[2] = Therapeutic index, ratio of LC50 for human CEM-TART cells to EC50 for HIV-1 infected in human CEM-TART cells; assay type: cell-based; settings: read-out: TI
[3] = tested on: Human immunodeficiency virus 1; experiment: Antiviral activity against HIV-1 infected in human CEM-TART cells assessed as protection against virus-induced cytopathicity after 96 hrs by MTT assay; assay type: functional, organism-based
Outline: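 1A2 subclone of CEM-TART (more lysis-sensitive) in RPMI 1640/20% FBS; compound in DMSO (1% vol) added 2 h after HIV infection; 96 h at 37 °C, 5% CO2; viability by MTT (3–4 h), formazan dissolved in DMSO/0.1% SDS, A570. Triplicates per plate; EC50 = concentration giving 50% of protection by 5 μM AZT, data from ≥3 experiments combined.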

[4] = tested on: Human immunodeficiency virus 1; experiment: Antiviral activity against HIV1 infected in human CEM-TART cells assessed as inhibition of viral p24 antigen production at 1.7 uM after 48 hrs by FACS analysis; assay type: functional; settings: Human immunodeficiency virus 1, CEM-TART
Outline: (§2)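 HIV-infected CEM-TART cells, 48 h. Cells washed in PBS and blocked with murine myeloma IgG (1:100, 30 min, 4 °C). Then fixed in PBS/1% paraformaldehyde/0.05% Triton X100 and stained with AG3.0 mouse anti-P24 (1:50). FITC goat anti-mouse secondary, 30 min at 4 °C each step. Intracellular P24 read by flow cytometry. AZT 5 or 0.5 μg/mL controls.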

[5] = tested on: Human immunodeficiency virus 1; experiment: Antiviral activity against HIV1 infected in human CEM-TART cells assessed as inhibition of viral p24 antigen production at 0.95 uM after 48 hrs by FACS analysis; assay type: functional; settings: Human immunodeficiency virus 1, CEM-TART; outline: as §2
[6] = Cytotoxicity against human CEM-TART cells assessed as cell viability at 100 uM after 72 hrs by MTT assay; assay type: cell-based; outline: as §1
[7] = Human immunodeficiency virus 1, CEM-TART, 96 h, read-out: EC50

SMILES | CC50 at 72 h [1] | selectivity ratio [2] | EC50 [3, 7] | inhibition at 1.7 µM [4] | inhibition at 0.95 µM [5] | Activity [6] | EC50 ([3]; cem-tart)
COc1ccccc1[C@@]1(O)c2ccc3[nH]c(C)c(OC)c(=O)c3c2[C@@H]2CC[C@H]1O2 | 102 µM | 2 | 56.2 µM | > 50% | – | – | –
COc1c(C)[nH]c2ccc3c(c2c1=O)[C@@H]1CCC[C@@]3(c2ccccc2)O1 | 11 µM | 13 | 0.84 µM | – | > 50% | – | –
Cc1[nH]c2ccc3c(c2c(=O)c1O[C@@H]1O[C@H](CO)[C@@H](O)[C@H](O)[C@H]1O)[C@@H]1CC[C@H](O)[C@@]3(c2ccccc2)O1 | – | – | – | – | – | Non-toxic | Not Active
Cc1cn([C@H]2C[C@H](N=[N+]=[N-])[C@@H](CO)O2)c(=O)[nH]c1=O [ZIDOVUDINE] | 89.5 µM | – | 1.3 µM | – | – | – | –
